Screens: PubChem BioAssay, several laboratories
Lmaj promast: reduces viability of Leishmania major promastigotes; resazurin fluorescence viability; inhibition, % at 10 µM; 200,000 compounds, 9% hits; in the data active = inhibition above about 50%;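 note: promastigotes grown with compound for 44 hours at 28 °C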
PTEN del growth: PTEN-deleted cell growth suppression. HCT116 PTEN-null viability, CellTiter-Glo, 60 h; active compounds read low. viability, % at 10 µM. 140,000 compounds, 1.2% hits;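 active = viability at or below a set limit, 4 SD under the median of all tested compounds, cut at about 3.7% in these data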;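 note: PTEN knockout HCT116 line with beta catenin targeted HCT116 as companion control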
bCat KO growth: beta-catenin-lacking colon tumor cell growth suppression; viability, % at 10 µM; HCT116 beta-catenin knockout viability, CellTiter-Glo, 60 h; active compounds read low; 140,000 compounds, 1.5% hits;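 active = viability at or under a set limit, the compound median less 4 SD, cut at about 6% in these data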
TNAP inh no acc: inhibitors of human TNAP without phosphate acceptor; P05186; purified TNAP, CDP-star luminescence, 30 min; inhibition, % at 20 µM; 200,000 compounds, 0.26% hits; AID 1012;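 active = tissue-nonspecific alkaline phosphatase inhibition above about 50% at 20 µM in the single-dose screen, limit read from the data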
Target sequence (P05186 whole entry, looked up): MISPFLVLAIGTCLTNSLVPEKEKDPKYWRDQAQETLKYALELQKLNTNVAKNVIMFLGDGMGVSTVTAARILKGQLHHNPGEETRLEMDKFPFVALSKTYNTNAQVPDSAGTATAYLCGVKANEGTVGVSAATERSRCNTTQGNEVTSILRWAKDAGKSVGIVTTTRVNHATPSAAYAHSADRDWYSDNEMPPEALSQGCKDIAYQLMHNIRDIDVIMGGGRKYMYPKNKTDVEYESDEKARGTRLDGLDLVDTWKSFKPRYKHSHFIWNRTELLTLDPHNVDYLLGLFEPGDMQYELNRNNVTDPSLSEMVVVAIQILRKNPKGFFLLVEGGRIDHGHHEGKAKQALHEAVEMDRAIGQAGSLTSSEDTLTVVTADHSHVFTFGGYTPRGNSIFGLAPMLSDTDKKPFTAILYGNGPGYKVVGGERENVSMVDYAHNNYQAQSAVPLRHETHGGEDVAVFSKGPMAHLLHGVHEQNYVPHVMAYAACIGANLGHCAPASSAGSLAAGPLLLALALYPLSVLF
TNAP inh hi DEA: blocks human TNAP under high phosphate acceptor concentration; purified TNAP, CDP-star luminescence, 1 M DEA; inhibition, % at 20 µM; 200,000 compounds, 0.03% hits;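 active = over 50% inhibition of tissue-nonspecific alkaline phosphatase at 20 µM in the single-dose screen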
TNAP act hiacc: activators of human TNAP at high phosphate acceptor concentration | P05186 | purified TNAP, CDP-star luminescence, 1 M DEA, 30 min; active compounds read high; 0 = EDTA background, 1 = DMSO-only activity | activation factor at 20 µM | 200,000 tested, under 10 active | AID 1136;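 active = activation factor at least 2 at 20 µM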
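Assay system: human TNAP; Input: enzyme diluted 1/800 final; Reagent: CDP-star luminogenic substrate at 100 µM final; Timing: 30 min, room temperature; Signal: luminescence; Evaluation: TNAP activation factor scaled between EDTA and DMSO control wells.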
Each line names hits and unclear results; the compound was inactive in the other large screens. An excerpt weighted towards active compounds, which were near 9.6% of everything screened.

O=S1(=O)N=C2CCCCCN2C(c2ccc(Br)cc2)N1 (stereo unspecified)	none (no result: PTEN del growth, bCat KO growth)
CC(C)(CSc1ncccn1)NS(=O)(=O)c1ccccc1	none (no result: PTEN del growth, bCat KO growth)
O=C1c2cnc3nc(SCc4ccc(Cl)cc4)nn3c2CC2c3ccccc3CCN12 (stereo unspecified)	none
CCN1CCc2nc3ccccc3c(C(=O)Nc3ccc(C#N)cc3)c2C1	none (no result: PTEN del growth, bCat KO growth)
COc1ccc2c(CC(=O)Nc3nccs3)coc2c1	none (no result: PTEN del growth, bCat KO growth)
Cc1cc(OC(F)F)ccc1NC(=O)Nc1ccc([N+](=O)[O-])cc1	none
N#CCCN(C(=O)COC(=O)C1CCN(S(=O)(=O)c2cccs2)CC1)c1ccccc1	none (no result: PTEN del growth, bCat KO growth)
COc1cc(OC)c(-c2nn3c(-c4ccco4)nnc3s2)cc1OC	Lmaj promast 82.3
COC(=O)c1cc2occc2n1Cc1ccc(Cl)cc1	Lmaj promast 56
CCOC(=O)C1(CCCc2ccccc2)CCN(C2CCN(C(C)=O)CC2)CC1	Lmaj promast 78 (no result: PTEN del growth, bCat KO growth)
C#CCNC(=O)C(C)c1ncc(C(F)(F)F)cc1Cl (stereo unspecified)	none (no result: PTEN del growth, bCat KO growth)
Cc1ccsc1-c1nc(CN(C)C(C2CC2)C2CC2)c(C)o1	none (no result: PTEN del growth, bCat KO growth)
O=C(COC(=O)C1CCN(S(=O)(=O)c2ccccc2)CC1)NC(=O)c1ccc(OC(F)F)cc1	Lmaj promast 57
Cc1ccc(C(=O)C(C)Sc2nnc(N)s2)cc1 (stereo unspecified)	none (no result: PTEN del growth, bCat KO growth)
COc1cc(OC)cc(C(=O)Nn2cc(C(=O)Nc3ccc(F)cc3F)c3ccccc3c2=O)c1	none
O=C(O)c1ccc(-c2ccc(/C=C3\NC(=O)N(Cc4ccc(Cl)cc4)C3=O)o2)cc1Cl	none (no result: PTEN del growth, bCat KO growth)
CC1Nc2ccccc2C(=O)N1NS(=O)(=O)c1ccccc1 (stereo unspecified)	none
COC(=O)c1cc2occc2n1Cc1c(F)cccc1Cl	none
CC1=CC(C)(C)Nc2ccc(OC(=O)CN3C(=O)CCC3=O)cc21	Lmaj promast 100, PTEN del growth 1.5, bCat KO growth 1.0
CCOCCCNC(=O)CN(c1cc([N+](=O)[O-])ccc1OC)S(C)(=O)=O	none (no result: PTEN del growth, bCat KO growth)
CN1CCN(c2ccc(C(=O)c3ccc(F)cc3)cc2)CC1	Lmaj promast 67.9
CCN1CCN(CC(O)COCc2ccccc2)CC1 (stereo unspecified)	none
O=C(Nc1ccc2oc(-c3ccc(Cl)c(Cl)c3)nc2c1)c1ncn[nH]1	PTEN del growth 0.9, bCat KO growth 1.0
CCCCCCCCCCCCCCCCn1cc[n+](CC(C)=O)c1	Lmaj promast 100 (no result: PTEN del growth, bCat KO growth)
Cc1ccc(Oc2ccc(-c3nnc(-c4ccccc4)o3)cc2[N+](=O)[O-])cc1C	Lmaj promast 59.7
O=C(CCCN1CCC(O)(c2ccc(Cl)cc2)CC1)c1ccc(F)cc1	Lmaj promast 97
CC(C)(C)C1CCC(OCC(O)CN2CCN(c3ccccc3)CC2)CC1 (stereo unspecified)	Lmaj promast 91
COc1ccc(OCCNC2CCCC2)cc1	Lmaj promast 61
S=C(NCCCN1CCOCC1)N1CCN(c2nc(-c3ccc(Cl)cc3)cs2)CC1	Lmaj promast 76 (no result: PTEN del growth, bCat KO growth)
COc1nc(Nc2ccc(O)cc2)nc(OC(C(F)(F)F)C(F)(F)F)n1	none
N#CCC(=O)N/N=C/c1ccc(Sc2nc3ccccc3s2)o1	none
CCn1c(=N)n(CC(=O)c2ccc(OC)cc2)c2ccccc21	Lmaj promast 95
COC(=O)c1cccc(NC(=S)NCc2ccc(F)cc2)c1	none (no result: PTEN del growth, bCat KO growth)
CC(C)CCn1nnnc1C(c1ccc(F)cc1)N1CCN(C(=O)c2ccco2)CC1 (stereo unspecified)	Lmaj promast 55.0
COCCN1C(=O)C(CC(=O)Nc2ccc(C(=O)O)cc2)SC1=Nc1ccccc1 (stereo unspecified)	none
COC(=O)C1=C(C)N(c2ccccc2)/C(=C/c2cccs2)C1=O	Lmaj promast 51.5
CNC(=S)N(Cc1ccc(OC)cc1)C1CC(=O)N(c2ccc(Cl)cc2)C1=O (stereo unspecified)	Lmaj promast 52
CC(C)N(CC#CCC(O)(c1ccccc1)c1ccccc1)CCO	none (no result: PTEN del growth, bCat KO growth)
COc1cc(NC(=S)NCCCN2CCOCC2)cc(OC)c1OC	none (no result: PTEN del growth, bCat KO growth)
NS(=O)(=O)c1cnccc1Nc1ccc(Cl)cc1	TNAP inh no acc 87, TNAP inh hi DEA 90
CCNc1ccc(S(=O)(=O)N(C)C)cc1NCC(=O)Nc1ccccc1Cl	none (no result: PTEN del growth, bCat KO growth)
CC1(C)CC(=O)C2=C(C1)OC1=C(C(=O)CC(C)(C)C1)C2c1ccccc1	none
COc1ccc(S(=O)(=O)N2CCC(O)(c3cccnc3)CC2)cc1OC	none (no result: PTEN del growth, bCat KO growth)
O=C(O)CCN1C(=O)c2ccc(NC(=O)Cc3ccc(Cl)cc3)cc2C1=O	none (no result: PTEN del growth, bCat KO growth)
Cn1c(=O)cc(N)n(Cc2ccccc2)c1=O	none
COc1ccc(C)cc1S(=O)(=O)n1ccnc1C	none (no result: PTEN del growth, bCat KO growth)
CC1CN(CC(O)COc2ccc(C(C)C)cc2)CC(C)O1 (stereo unspecified)	Lmaj promast 92
Cc1ccc(SCC(=O)NC(=O)NCc2ccccc2)c(C)c1	none
Cc1nc(N2CCN(C)CC2)c2sc(=S)n(-c3ccccc3)c2n1	none
OC(COc1ccc2c(c1)OCO2)CN1CCN(c2ccc(F)cc2)CC1 (stereo unspecified)	Lmaj promast 53 (no result: PTEN del growth, bCat KO growth)
Cc1cc(C)cc(OCC(O)CN2CCN(Cc3ccc4c(c3)OCO4)CC2)c1 (stereo unspecified)	Lmaj promast 90 (no result: PTEN del growth, bCat KO growth)
Clc1ccc(-n2cccc2CN2CCc3c([nH]c4ccccc34)C2c2ccccn2)nc1 (stereo unspecified)	Lmaj promast 96 (no result: PTEN del growth, bCat KO growth)
CC(C)Cn1c2c(c(=O)[nH]c1=O)C(C(F)(F)F)(C(F)(F)F)N=C(CCC1CCCCC1)N2	Lmaj promast 80
CCOc1cc(NC(=S)NCC2CCCO2)c(OCC)cc1NC(=O)c1cccc(F)c1 (stereo unspecified)	none (no result: PTEN del growth, bCat KO growth)
Cc1ccc(NC(=O)CN2C(=O)C3C4C=CC(C4)C3C2=O)cc1S(=O)(=O)N(C)C (stereo unspecified)	none
O=C(O)/C=C/C(=O)N1CCN(c2ccc(F)cc2)CC1	none (no result: PTEN del growth, bCat KO growth)
Cc1cnc(C(=O)N2CCCC(C(=O)c3cccc(OC(C)C)c3)C2)cn1 (stereo unspecified)	none (no result: PTEN del growth, bCat KO growth)
COc1ccc(N2CCN(C(=O)Cn3c(=O)[nH]c4ccccc4c3=O)CC2)cc1	none (no result: PTEN del growth, bCat KO growth)
COc1ccc(S(=O)(=O)NC(C)CCc2ccccc2)cc1 (stereo unspecified)	none (no result: PTEN del growth, bCat KO growth)
Cc1ccc2cc(CN(Cc3nnnn3C3CCCC3)C3CCCCC3)c(=O)[nH]c2c1C	none
CCc1ccc(C(=O)/C=C/c2ccc([N+](=O)[O-])o2)cc1	Lmaj promast 100, PTEN del growth 1.5, bCat KO growth 1.9
COc1ccc2nc(SCC(=O)Nc3ccc(S(=O)(=O)N4CCCC4)cc3)c(C#N)cc2c1	Lmaj promast 90
COc1ccc(/C=N/Nc2nc(N3CCCCC3)nc(N3CCCCC3)n2)cc1[N+](=O)[O-]	Lmaj promast 95.6
CCOc1nc(NCc2ccco2)nc(Nc2ccc(OC)cc2)n1	Lmaj promast 83.8
CCN(CC)C(=O)CSc1nc2c(sc(=S)n2CC)c(=O)n1-c1ccccc1	Lmaj promast 59
